Bioassay records deposited in PubChem by Broad Institute.
IDH1 R132H inh – inhibitors of IDH1 R132H reductase, primary screen, biochemical, plate reader, single point. diaphorase/resazurin fluorescence, 60 min. inhibition, % at 10 µM. 70,000 tested, 0.18% active. AID 624101, 2012; in the data active means inhibition above about 34%; inconclusive means no clear call, values can overlap the other calls; inactive means below about 11%
Target sequence (O75874 whole entry R132H): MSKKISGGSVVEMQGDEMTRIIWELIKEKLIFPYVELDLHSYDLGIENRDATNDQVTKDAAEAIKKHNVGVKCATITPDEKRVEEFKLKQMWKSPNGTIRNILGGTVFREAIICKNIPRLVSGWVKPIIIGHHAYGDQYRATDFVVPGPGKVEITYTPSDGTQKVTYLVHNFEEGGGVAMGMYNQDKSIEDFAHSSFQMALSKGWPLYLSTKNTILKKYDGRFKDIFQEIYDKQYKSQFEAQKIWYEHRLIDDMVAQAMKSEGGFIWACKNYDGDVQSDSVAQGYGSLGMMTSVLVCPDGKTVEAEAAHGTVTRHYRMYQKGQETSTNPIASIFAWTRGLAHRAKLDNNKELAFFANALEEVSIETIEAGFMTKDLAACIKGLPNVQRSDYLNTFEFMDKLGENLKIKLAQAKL
GASC1 inh – inhibitors of GASC-1 (KDM4C) histone demethylase, primary screen, biochemical, single concentration HTS | Lysine-specific demethylase 4C (Homo sapiens), Q9H3R0 | GST-KDM4C 2-372, H3K9me3 peptide, LANCE TR-FRET | inhibition, % at 12.5 µM | 96,000 tested, 0.15% active;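 active means mean replicate inhibition above about 25%, with at least 55% of replicates also reaching it, limit read from the data, passing the limit was not always enough; inconclusive means only one of those two conditions met; inactive means neither condition met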
Target sequence (Q9H3R0 2-372 limits assumed): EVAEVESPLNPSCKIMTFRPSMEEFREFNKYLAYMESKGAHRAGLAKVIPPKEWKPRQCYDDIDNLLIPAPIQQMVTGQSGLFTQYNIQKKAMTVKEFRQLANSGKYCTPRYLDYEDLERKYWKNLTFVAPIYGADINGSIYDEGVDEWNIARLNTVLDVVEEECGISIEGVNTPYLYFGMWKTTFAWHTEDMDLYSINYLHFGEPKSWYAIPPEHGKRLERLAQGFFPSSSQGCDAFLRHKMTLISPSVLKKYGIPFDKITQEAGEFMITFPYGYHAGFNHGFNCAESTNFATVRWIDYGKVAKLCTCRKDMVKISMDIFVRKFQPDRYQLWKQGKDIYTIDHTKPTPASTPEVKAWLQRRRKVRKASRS
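Material: GST-tagged GASC-1 (JMJD2C) catalytic fragment, aa 2-372 / Quantity: enzyme final amount 10 nM / Medium: HEPES buffer, pH 7.5, plus ascorbate / Doses: one test concentration per compound / Incubation: 30 min reaction, 60 min detection, RT / Measured by: LANCE TR-FRET / Read-out: inhibition from TR-FRET ratio decrease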
T cruzi growth-1 – T. cruzi intracellular proliferation inhibitors, primary screen, cell-based, beta-gal Tulahuen parasites, NIH3T3 host, luminescence; T. cruzi beta-gal in NIH3T3, GalScreen luminescence, 90 h; inhibition, % at 8.34 µM; 77,000 tested, 5.9% active; AID 624255, 2012;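 active means mean inhibition above about 93%, with at least 55% of replicates each passing it, limit read from the data, passing the limit was not always enough; inconclusive means only one of those two conditions holds; inactive means neither condition holds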
T cruzi growth-2 – T. cruzi intracellular proliferation inhibitors, confirmation, cell-based, NIH3T3 host, beta-gal parasite, luminescence, cherry-pick. shares compounds with T cruzi growth-1. T. cruzi beta-gal in NIH3T3, GalScreen luminescence, 90 h. inhibition, % at 8.35 µM. 5,600 tested, 72% active. AID 651739, 2012;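 active means mean replicate inhibition above about 95% and at least 55% of replicates individually reaching it, limit read from the data; inconclusive means only one of the two criteria is met; inactive means neither criterion is met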
T cruzi growth-3 – inhibitors of intracellular T. cruzi replication, confirmation, NIH3T3 host cells, beta-gal parasites, cherry-pick, set 2; shares compounds with T cruzi growth-1; T. cruzi beta-gal in NIH3T3, GalScreen luminescence, 90 h; inhibition, % at 2.09 µM; 5,600 tested, 21% active; AID 651740, 2012;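 active means mean inhibition above about 95%, with at least 55% of replicates also reaching it, limit read from the data; inconclusive means meets just one of the two conditions; inactive means meets neither condition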
3T3 cytotox – cytotoxicity in mouse NIH/3T3 fibroblasts, confirmation, cytotoxicity control for T. cruzi proliferation inhibitor project, cell-based, cherry-pick, single point; shares compounds with T cruzi growth-1; NIH/3T3 viability, CellTiter-Glo ATP luminescence, 90 h; cytotoxicity (signal decrease), % at 8.35 µM; 5,600 tested, 14% active; AID 651742, 2012;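 active means mean signal decrease across replicates above about 35% based on untreated-well scatter, with enough replicates individually passing, limit read from the data; inconclusive means no rule stated though some were filed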
NIH3T3 tox 2 – NIH/3T3 fibroblast cytotoxicity, confirmation, cytotoxicity control, cell-based, cherry-pick, single point, set 2 | shares compounds with T cruzi growth-1 | NIH/3T3 viability, CellTiter-Glo ATP luminescence, 90 h | inhibition, % at 24.9 µM | 5,600 tested, 56% active;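 active means mean loss of cell viability signal at or above a set limit, and enough replicates individually reaching it; inconclusive means meets only the mean limit or only the replicate share; inactive means meets neither condition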
Hits are given with their value; i = inactive; ? = inconclusive; nt = no result given; ! = a repeat was not active. The full list was thinned out, with hits kept by preference.

SMILES | IDH1 R132H inh | GASC1 inh | T cruzi growth-1 | T cruzi growth-2 | T cruzi growth-3 | 3T3 cytotox | NIH3T3 tox 2
CC1(C)[C@H]2CC=C(/C=N\NC(=O)CCCCCC(=O)O)[C@@H]1C2 | i | nt | nt | nt | nt | nt | nt
C[C@H]1CN([C@@H](C)CO)C(=O)c2cc(NS(=O)(=O)c3ccc(Cl)cc3)ccc2O[C@H]1CN(C)Cc1ccc(-c2ccccc2)cc1 | i | i | i | nt | nt | nt | nt
C[C@@H](NC(=O)[C@@H]1[C@@H](CO)[C@@H]2Cn3c(cccc3=O)[C@H]1N2C(=O)C1CCC1)c1ccccc1 | nt | i | i | nt | nt | nt | nt
C[C@H](CO)N1C[C@H](C)[C@@H](CN(C)C)Oc2cc(-c3cccc(F)c3)ccc2S1(=O)=O | i | i | i | nt | nt | nt | nt
C[C@@H]1CN([C@H](C)CO)C(=O)c2cc(NC(=O)NC3CCCCC3)ccc2O[C@@H]1CN(C)Cc1ccc2c(c1)OCO2 | i | i | i | nt | nt | nt | nt
C[C@H](CO)N1C[C@H](C)[C@@H](CN(C)C(=O)NC2CCCCC2)Oc2c(NC(=O)C3CC3)cccc2C1=O | nt | i | i | nt | nt | nt | nt
COc1ccc(S(=O)(=O)N(C)C[C@H]2OCCCC[C@H](C)Oc3ccc(NC(=O)Nc4ccc(C(F)(F)F)cc4)cc3C(=O)N([C@@H](C)CO)C[C@@H]2C)cc1 | i | i | i | nt | nt | nt | nt
C[C@@H]1CN([C@@H](C)CO)C(=O)c2cc(N(C)C)ccc2O[C@@H](C)CCCCO[C@@H]1CN(C)S(=O)(=O)c1cccs1 | i | i | 106! | i | i | i | i
CN1CCN(C(=O)[C@@H]2[C@@H](CO)[C@@H]3Cn4c(cccc4=O)[C@H]2N3Cc2ccncc2)CC1 | nt | i | 169 | i | i | i | i
C[C@@H]1CN([C@@H](C)CO)C(=O)c2cc(N(C)C)ccc2O[C@@H]1CN(C)Cc1ccc(C(=O)Nc2ccccc2N)cc1 | nt | nt | 104.3 | i | i | i | i
COc1ccccc1-c1ccc([C@H]2[C@@H](C#N)N(C(=O)C3CC3)[C@@H]2CO)cc1 | nt | i | 103 | 110 | i | i | 35
C[C@@H]1CCCCO[C@H](CN(C)C(=O)Nc2ccccc2)[C@@H](C)CN([C@H](C)CO)C(=O)c2cc(N(C)C)ccc2O1 | i | i | i | nt | nt | nt | nt
C[C@@H]1CN([C@@H](C)CO)C(=O)c2cc(NS(=O)(=O)c3ccc(F)cc3)ccc2O[C@@H]1CN(C)Cc1ccc(Cl)c(Cl)c1 | i | i | 101 | 99 | i | ? | 107
[N-]=[N+]=Nc1ccccc1C[C@@]1(C(=O)N2CCCCC2)N=C(c2ccc(OCCCO)cc2)O[C@@H]1c1ccccc1 | i | nt | nt | nt | nt | nt | nt
COc1ccc2c3c([nH]c2c1)[C@@H](CO)N(C(=O)C1CC1)CC31CN(Cc2cccc(F)c2)C1 | nt | i | nt | nt | nt | nt | nt
CN1C(=O)c2cc(NS(=O)(=O)c3ccc(Cl)cc3)ccc2OC[C@H]2O[C@H](CC(=O)N3CCc4ccccc4C3)CC[C@@H]21 | nt | i | i | nt | nt | nt | nt
C[C@@H]1CN([C@H](C)CO)C(=O)Cc2cc(NS(=O)(=O)c3ccccc3)ccc2O[C@@H]1CN(C)Cc1ccc(-c2ccccc2)cc1 | i | i | i | nt | nt | nt | nt
COc1ccc(NC(=O)Nc2ccc3c(c2)C(=O)N([C@H](C)CO)C[C@@H](C)[C@@H](CN(C)Cc2ccccc2)OCCCC[C@@H](C)O3)cc1 | nt | i | 103 | 111 | i | i | 53
C[C@H](CO)N1C[C@H](C)[C@H](CN(C)CC2CCCCC2)OCCCC[C@H](C)Oc2ccc(NS(=O)(=O)c3cccs3)cc2C1=O | i | i | i | nt | nt | nt | nt
C[C@@H]1CCCCO[C@H](CN(C)C(=O)Nc2ccc3c(c2)OCO3)[C@H](C)CN([C@H](C)CO)C(=O)c2cc(NC(=O)Nc3ccccc3)ccc2O1 | i | i | 108 | 111 | i | i | i
C[C@H]1CN([C@@H](C)CO)C(=O)Cc2cc(NC(=O)Nc3ccc(F)cc3)ccc2O[C@H]1CN(C)C | i | i | nt | nt | nt | nt | nt
N#C[C@H]1[C@H](c2ccc(-c3ccccc3)cc2)[C@H](CO)N1C(=O)Cc1ccccc1 | nt | i | i | nt | nt | nt | nt
C[C@H]1CN([C@@H](C)CO)S(=O)(=O)c2ccc(-c3ccc(C#N)cc3)cc2O[C@H]1CN(C)CC1CC1 | i | i | i | nt | nt | nt | nt
C[C@@H]1CN([C@@H](C)CO)C(=O)c2ccccc2-c2ccccc2CO[C@@H]1CN(C)C(=O)Nc1ccnc(N2CCOCC2)c1 | i | i | 106 | 107 | i | i | 28
C[C@H](CO)N1C[C@H](C)[C@@H](CN(C)Cc2ccc(Oc3ccccc3)cc2)Oc2c(NC(=O)CCCCCC(=O)Nc3ccccc3N)cccc2C1=O | i | i | nt | nt | nt | nt | nt
SMILES | IDH1 R132H inh | GASC1 inh | T cruzi growth-1 | T cruzi growth-2 | T cruzi growth-3 | 3T3 cytotox | NIH3T3 tox 2
COc1ccc(OC)c(NC(=O)C2=C(C)NC(=O)NC2c2cccc(OC)c2OC)c1 (configuration not stated) | i | nt | nt | nt | nt | nt | nt
C[C@@H]1CCCCO[C@H](CN(C)S(=O)(=O)c2ccc(F)cc2)[C@H](C)CN([C@H](C)CO)C(=O)c2cc(NC(=O)Nc3cccc4ccccc34)ccc2O1 | nt | i | 101 | 104 | 108 | i | i
CN1[C@@H]2Cn3c(ccc(/C=C/c4ccccc4)c3=O)[C@H]1[C@@H](C(=O)NC1Cc3ccccc3C1)[C@@H]2CO | nt | i | i | nt | nt | nt | nt
C[C@@H]1CN([C@@H](C)CO)C(=O)c2cc(NC(=O)Nc3cccc4ccccc34)ccc2O[C@@H]1CN(C)Cc1ccccc1 | i | i | i | nt | nt | nt | nt
C[C@@H]1CN([C@@H](C)CO)C(=O)c2cc(/C=C/c3ccccc3)cnc2O[C@H]1CN(C)Cc1ccccc1 | i | i | 132.5 | 107.0 | 108.7 | i | 103.8
C[C@H]1CCCCO[C@H](CN(C)C(=O)Nc2ccc3c(c2)OCO3)[C@@H](C)CN([C@@H](C)CO)C(=O)c2cc(NC(=O)Cc3ccccc3)ccc2O1 | nt | i | ? | i | i | i | i
Cc1noc(C)c1S(=O)(=O)N(C)C[C@H]1Oc2ccc(NS(=O)(=O)c3ccccc3)cc2CC(=O)N([C@@H](C)CO)C[C@@H]1C | i | i | i | nt | nt | nt | nt
CN1CCN(C(=O)C[C@H]2C[C@@H]3c4cc(NC(=O)Nc5ccccc5)ccc4O[C@@H]3[C@@H](CO)O2)CC1 | i | i | i | nt | nt | nt | nt
COc1ccccc1-c1ccccc1[C@H]1[C@H](C#N)N(C(=O)C2CC2)[C@H]1CO | nt | i | nt | nt | nt | nt | nt
C[C@@H]1CCCCO[C@H](CN(C)Cc2ccc(Cl)c(Cl)c2)[C@@H](C)CN([C@H](C)CO)C(=O)c2cc(N(C)C)ccc2O1 | i | i | i | nt | nt | nt | nt
CCC(=O)N1CC2(CCN(C(=O)CN3CCOCC3)CC2)c2c([nH]c3cc(OC)ccc23)[C@@H]1CO | nt | i | nt | nt | nt | nt | nt
